Hits are enriched below; roughly 3.7% of the tested compounds scored in any of these assays.
core dimer inh = blocks dimerization of HCV core protein. TR-FRET GST/Flag-core106 dimerization, 1536-well. inhibition, % at 5 µM. 300,000 compounds, 0.33% hits;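 active means inhibition above the mean of all tested compounds plus 3 SD, set per screening campaign, cut at about 45% in these data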
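Assay system – GST-tagged and Flag-tagged HCV core protein residues 1-106 · Quantity – core106 proteins, GST 13.5 nM and Flag 17 nM · Benchmarks – unlabelled core106 and no-GST-core106 wells · Read-out basis – percent inhibition of core106 dimerization signal · Detection – time-resolved FRET, ex 340 nm, em 617 and 671 nm · Schedule – 4 h at 22.5 °C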
TAAR1 agonist = human TAAR1 agonism; Q96RJ0; CHO RD-HGA16 TAAR1, Fluo-8 calcium fluorescence; vehicle wells 0%, saturating PEA agonist 100%; activation, % at 3 µM; 360,000 compounds, 0.99% hits; AID 624467;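 active means activation above the mean activation of all test compounds in the run plus 3 SD, cut at about 38% in these data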
Target sequence (Q96RJ0 whole entry, looked up): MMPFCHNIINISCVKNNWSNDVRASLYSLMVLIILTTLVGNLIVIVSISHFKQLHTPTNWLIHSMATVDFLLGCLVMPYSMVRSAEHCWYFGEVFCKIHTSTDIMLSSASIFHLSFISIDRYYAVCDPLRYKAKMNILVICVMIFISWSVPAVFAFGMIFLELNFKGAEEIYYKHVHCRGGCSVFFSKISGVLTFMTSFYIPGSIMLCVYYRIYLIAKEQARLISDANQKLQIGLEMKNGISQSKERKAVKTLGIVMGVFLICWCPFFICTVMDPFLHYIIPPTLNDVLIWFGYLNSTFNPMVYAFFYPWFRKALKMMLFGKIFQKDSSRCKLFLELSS
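test system = CHO RD-HGA16 cells carrying human TAAR1 plus Gα16 | schedule = 17-24 h seeding, 75 min 37 °C dye, 30 min RT | compound dosing = 3 µM single concentration | control set = DMSO and PEA EC100 | replicates = n 1 | signal = Fluo-8 fluorescence, 5 s baseline then 140 s kinetic read | measure = percent activation vs PEA EC100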
TAAR1 antagonist = human TAAR1 antagonism; Q96RJ0; CHO RD-HGA16 TAAR1, Fluo-8 calcium fluorescence, antagonist; inhibition, % at 3 µM; 360,000 compounds, 1.5% hits;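 active means inhibition above a per-plate cutoff, the mean inhibition of test compounds on that plate plus 3 SD, cut at about 49% in these data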;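 further: 0% = DMSO plus EC80 beta-PEA response and 100% = DMSO alone without agonist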
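Test system: RD-HGA16 CHO cells with stable hTAAR1 and Gα16 / Probe or stimulus: EC80 β-phenethylamine stimulus / Times: seeding 17-24 h prior, 75-min 37 °C, 30-min RT dye loading / Detection: Fluo-8 calcium-sensitive fluorescence / Read-out basis: % inhibition scaled between DMSO and EC80 PEA controls / Repeats: singlicate, one well per test compound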
rCAG binder = molecules binding r(CAG) RNA repeats; r(CAG) RNA repeat, TO-PRO-1 dye displacement fluorescence; inhibition, % at 3 µM; 370,000 compounds, 1.3% hits;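 active means inhibition above the plate cutoff, the mean of all test compounds on that plate plus 3 SD, cut at about 35% in these data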;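 further: 0% = DMSO alone and 100% = 100 µM mitoxantrone as full dye displacement; higher means more dye released from RNA so lower well fluorescence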
NS3 helicase inh = inhibitors of Hepatitis C virus NS3 helicase; inhibition, % at 10.9 µM; NS3 helicase DNA unwinding, Cy5 molecular beacon fluorescence; 290,000 compounds, 0.56% hits;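 active means inhibition above the mean of all tested compounds plus 3 SD, set per campaign, cut at about 35% in these data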;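 further: 0% = DMSO wells and 100% = thioflavine S control wells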
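test system = hepatitis C virus NS3 helicase domain fragment enzyme | reagent = annealed dual-labelled DNA beacon duplex, ATP-started | times = 1 h at 25 °C | detection = Cy5 fluorescence, 0 and 60 min reads | read-out basis = percent inhibition from t60/t0 fluorescence ratio | control set = DMSO and thioflavine S | replication = one well per compound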
nonsel antag count = nonselective antagonism, TAAR1 counter-screen. shares compounds with TAAR1 antagonist. counterscreen cell line, calcium fluorescence, antagonist mode. inhibition, % at 3 µM. 2,400 compounds, 77% hits. AID 651780; in the data active means inhibition above about 22%;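 further: CHO-Ga16 host cells stimulated with ATP at an EC80 level; 0% = agonist EC80 plus vehicle and 100% = vehicle without agonist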
TAAR1 antag conf = human TAAR1 antagonism, confirmed; 2,400 compounds, 40% hits; TAAR1-expressing cells, fluorescence antagonist read-out; AID 651785; inhibition, % at 3 µM; shares compounds with TAAR1 antagonist; in the data active means inhibition above about 49%;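 further: CHO-Ga16 host cells challenged with agonist PEA near its EC80; 0% = agonist at EC80 plus vehicle and 100% = vehicle with no agonist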
Ga16 nonsel ag = nonselective Ga16 agonism, counter-screen. Ga16-expressing cells, calcium fluorescence, agonist counterscreen. 2,400 compounds, 18% hits. AID 651953. shares compounds with TAAR1 antagonist. activation, % at 3 µM; in the data active means activation above about 12%;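 further: 0% = vehicle wells and 100% = saturating stimulus response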
TAAR1 ag count = activates human TAAR1 in antagonist counter-screen; activation, % at 3 µM; AID 651955; 2,400 compounds, 2% hits; shares compounds with TAAR1 antagonist; hTAAR1 cell line, fluorescence activation, agonist mode; in the data active means activation above about 37%;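 further: CHO cells stably expressing TAAR1 with calcium dye readout; 0% = DMSO vehicle and 100% = full agonist response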
Active calls of the source: *.

Screening CC1(C)C(=O)Nc2ccccc2N1C(=O)COC(=O)/C=C/c1ccc(OC(F)F)cc1 returned core dimer inh 6.8, TAAR1 agonist 20.8, TAAR1 antagonist 56.9*, rCAG binder 0.2, nonsel antag count 31.1*, TAAR1 antag conf 46.0, Ga16 nonsel ag 12.0* and TAAR1 ag count 10.4.
CCOC(=O)N1CCN(C(=O)CSc2nc3c([nH]c4ccccc43)c(=O)n2CCOC)CC1 was read as core dimer inh 0.6, TAAR1 agonist 10.8, TAAR1 antagonist 55.4*, rCAG binder -8.3, NS3 helicase inh -0.6, nonsel antag count 28.2*, TAAR1 antag conf 42.7, Ga16 nonsel ag 5.4 and TAAR1 ag count 3.4.
CCCCNC(=O)C[C@@H]1C(=O)N2CCCC3=C2[C@@]1(C(=O)OCC)CCC3 was read as rCAG binder -1.1.
For Cc1ccc(/C=N/NC(=O)CSc2nnc(-c3ccc(Cl)cc3)n2-c2ccccc2)o1 the results were core dimer inh 3.4, TAAR1 agonist 11.6, TAAR1 antagonist 58.1*, rCAG binder 5.6, NS3 helicase inh -3.0, nonsel antag count 25.9*, TAAR1 antag conf 45.2, Ga16 nonsel ag 7.0 and TAAR1 ag count 4.7.
Screening COc1ccc(CCNC(=O)c2ccc3c(c2)N(Cc2ccccc2)CCS3)cc1OC returned core dimer inh 17.3, TAAR1 agonist 4.6, TAAR1 antagonist 80.1*, rCAG binder 3.4, NS3 helicase inh -9.2, nonsel antag count 39.5*, TAAR1 antag conf 61.6*, Ga16 nonsel ag 5.8 and TAAR1 ag count 3.0.
Screening COC(=O)c1cccc(N2C(=O)C[C@](Sc3ccc(C)cc3)(C(=O)OC)[C@H]2c2ccccc2)c1 returned TAAR1 agonist 7.0, TAAR1 antagonist 82.2*, rCAG binder 5.4, nonsel antag count 32.4*, TAAR1 antag conf 55.3*, Ga16 nonsel ag 4.5 and TAAR1 ag count 2.0.
Screening Cc1cc(Br)ccc1NS(=O)(=O)c1c(C)[nH]c(=O)[nH]c1=O returned core dimer inh -1.0, TAAR1 agonist 2.4, TAAR1 antagonist -38.7, rCAG binder 8.2 and NS3 helicase inh 3.4.
For O=C(CNC(=O)c1ccco1)N=Nc1c(O)n(CCc2ccccc2)c2ccccc12 the results were core dimer inh -0.8, TAAR1 agonist -0.3, TAAR1 antagonist -13.9, rCAG binder 8.9 and NS3 helicase inh 0.9.
`CN1CCN(c2ccc(Cl)cc2NC(=O)CN2C(=O)NC(C)(c3ccccc3)C2=O)CC1` (configuration not stated) gave core dimer inh 0.5, TAAR1 agonist 1.1, TAAR1 antagonist 4.2 and rCAG binder -4.2.
C[C@H](CCC(=O)O)[C@H]1CC[C@H]2[C@@H]3CC[C@@H]4C[C@H](O)CC[C@]4(C)[C@H]3CC[C@]12C was read as core dimer inh 1.5, TAAR1 agonist 12.2, TAAR1 antagonist 19.4 and rCAG binder 26.4.
For Cc1c(NC(=O)c2cc(-c3ccccc3)nc3ccccc23)c(=O)n(-c2ccccc2)n1C the results were TAAR1 agonist 13.9, TAAR1 antagonist 59.3*, rCAG binder 3.4, nonsel antag count 27.8*, TAAR1 antag conf 50.2*, Ga16 nonsel ag 9.8 and TAAR1 ag count 9.9.
Screening COc1ccc(N2C(=O)c3n[nH]c(C(C)C)c3C2c2ccccc2)cc1 (configuration not stated) returned TAAR1 agonist -0.9, TAAR1 antagonist -33.5 and rCAG binder -1.2.
Screening COC(=O)C(Nc1ccccc1Cl)(c1cc(C)c(O)c(C)c1)C(F)(F)F (configuration not stated) returned core dimer inh 4.7, TAAR1 agonist 8.4, TAAR1 antagonist 83.1*, rCAG binder -3.7, NS3 helicase inh -8.5, nonsel antag count 8.3, TAAR1 antag conf 40.0, Ga16 nonsel ag 4.4 and TAAR1 ag count 8.2.

Screens: PubChem BioAssay, The Scripps Research Institute Molecular Screening Center
